Data set [1] is described as follows: Inhibition of 5'[32P]-labeled 34 base ssDNA binding to recombinant full length human RPA expressed in Escherichia coli cells preincubated for 30 mins followed by labeled DNA addition and measured after 5 mins by electrophoretic mobility shift assay. An outline of the steps: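 Purified heterotrimeric human RPA without tags or modifications, binding to ssDNA read by EMSA. […] IC50 is the mean of at least three independent experiments, reported as mean ± SD.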
A general note: Mobility shift assays separate free from complexed probe on a gel.

In another data set the test system is Salmon testes DNA. As to the kind of experiment: Displacement of SYBR-green from salmon sperm DNA assessed as DNA intercalation by measuring reduction in fluorescence at 5 to 20 uM after 5 mins by fluorescent intercalator displacement assay. Format: nucleic-acid assay. The note with it: Salmonidae. The method, boiled down:
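Sybr-green intercalator bound to DNA. Displacement was read as a fall in fluorescence across a range of compound concentrations. Doxorubicin served as the positive control.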

Data set [2] is described as follows: Aqueous solubility of compound in unbuffered H2O at pH 7 by absorbance spectroscopy based LC-MS analysis. The format is physicochemical. The note with it: buffer. The method, boiled down:
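Aqueous solubility was measured in three independent determinations and reported as mean and SD.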

The nature of data set [3]: Drug uptake in human H460 cells at 20 uM incubated for 4 hrs by LC-MS analysis. Format: ADME, cell-based. The note with it: nci-h460, 4 h. The method, boiled down:
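H460 NSCLC cells. Individual points come from three independent determinations and are reported as mean and SD.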

A further data set is filed under the species Homo sapiens. As to the kind of experiment: Inhibition of 5'[32P]-labeled 34 base ssDNA binding to SUMO-His6-tagged RPA DBD A/B domain (181-432 residues) (unknown origin) expressed in Escherichia coli BL21 (DE3) cells preincubated for 30 mins followed by labeled DNA addition and measured after 5 mins by electrophoretic mobility shift assay.
Data set [4] can be described thus: Irreversible inhibition of RPA (unknown origin). Also on record: species or system Homo sapiens.

Calls of active or inactive are those of the source. The rule behind the calls is not given here.

Consider `CCOc1ccc2cc(C3CC(c4ccc(N)cc4)=NN3C(=O)CCCC(=O)O)c(Cl)nc2c1` (stereo not given), for which, in data set [1] (read-out: IC50), the IC50 is 2.3 µM. The inhibition result in the data set with Salmon testes DNA was “inactive”.

For the compound `CCOc1ccc2cc(C3CC(c4ccc(-c5ccc(Cl)nc5)cc4)=NN3C(=O)CCCC(=O)NCCCN3CCOCC3)c(Cl)nc2c1` (stereo not given), in data set [1] (read-out: IC50), the IC50 came to 4 µM. Further, the solubility entry in data set [2] is listed as “Soluble”. In addition, the inhibition result in the data set on Salmon testes DNA is “inactive”. Further, the Drug uptake entry in data set [3] is given as “Active”.

With `CCOc1ccc2cc(C3CC(c4ccc(I)cc4)=NN3C(=O)CCCC(=O)NCCCN3CCOCC3)c(Cl)nc2c1` (stereo not given), in data set [1] (read-out: IC50), the IC50 was determined as 4.9 µM. In addition, in data set [2], the solubility result is reported as “Soluble”. In addition, the inhibition result with Salmon testes DNA was “inactive”. Moreover, in data set [3], the Drug uptake result is reported as “Active”.

For the compound `CCOc1ccc2cc(C3CC(c4ccc(-c5ccc(Cl)nc5)cc4)=NN3C(=O)CCCC(=O)O)c(Cl)nc2c1` (stereo not given), in the data set listed under Homo sapiens, the inhibition result is “Active”. Further, the IC50 in data set [1] (read-out: IC50) came out at 1.6 µM. In data set [2], the solubility entry is given as “Soluble”. Also, the inhibition entry in the data set on Salmon testes DNA was “inactive”. In data set [3], the Drug uptake result is listed as “Active”.

With `CCOc1ccc2cc(C3CC(c4ccc(-c5ccoc5)cc4)=NN3C(=O)CCCC(=O)O)c(Cl)nc2c1` (stereo not given), the IC50 in data set [1] (read-out: IC50) amounted to 6.7 µM.

For the compound `CCOc1ccc2cc(C3CC(c4ccc(I)cc4)=NN3C(=O)CCCC(=O)NCCN3CCOCC3)c(Cl)nc2c1` (stereo not given), the IC50 in data set [1] (read-out: IC50) was 10.5 µM.

As for `CCOc1ccc2cc(C3CC(c4ccc(-c5ccc(N6CCOCC6)cc5)cc4)=NN3C(=O)CCCC(=O)O)c(Cl)nc2c1` (stereo not given), the inhibition result in the data set filed under Homo sapiens is “Active”. In addition, in data set [1] (read-out: IC50), the IC50 came out at 3.1 µM.

Consider `CCOc1ccc2cc(C3CC(c4ccc(I)cc4)=NN3C(=O)CCCC(=O)N3CCOCC3)c(Cl)nc2c1` (stereo not given), for which the IC50 in data set [1] (read-out: IC50) stood at 6.6 µM.

Consider `CCOc1ccc2cc(C3CC(c4ccc(Br)cc4)=NN3C(=O)CCCC(=O)NCCCN3CCOCC3)c(Cl)nc2c1` (stereo not given), for which the IC50 in data set [1] (read-out: IC50) is 10 µM. Also, in data set [2], the solubility result is reported as “Soluble”.

`COc1cccc2c1C(=O)c1c(O)c3c(c(O)c1C2=O)C[C@@](O)(C(=O)CO)C[C@@H]3O[C@H]1C[C@H](N)[C@H](O)[C@H](C)O1`: in the data set with Salmon testes DNA, the inhibition entry was “Dose-dependent effect”.

Take `CCOc1ccc2cc(C3CC(c4ccc(-c5cnoc5)cc4)=NN3C(=O)CCCC(=O)O)c(Cl)nc2c1` (stereo not given): the inhibition result in the data set listed under Homo sapiens is “Active”. Moreover, the IC50 in data set [1] (read-out: IC50) came to 1.7 µM.

For `CCOc1ccc2cc(C3CC(c4ccc(-c5ccc(F)nc5)cc4)=NN3C(=O)CCCC(=O)NCCCN3CCOCC3)c(Cl)nc2c1` (stereo not given), in data set [1] (read-out: IC50), the concentration for half-maximal inhibition (IC50) worked out at 2.3 µM. Further, the solubility result in data set [2] is given as “Soluble”. Besides, the Drug uptake entry in data set [3] was “Active”.

`CCOc1ccc2cc(C3CC(c4ccc([N+](=O)[O-])cc4)=NN3C(=O)CCCC(=O)O)c(Cl)nc2c1` (stereo not given): the half-inhibitory concentration (IC50) in data set [1] (read-out: IC50) was > 25 µM.

As to `CCOc1ccc2cc(C3CC(c4ccc(-c5ccc(F)nc5)cc4)=NN3C(=O)CCCC(=O)O)c(Cl)nc2c1` (stereo not given), in data set [1] (read-out: IC50), the IC50 was found to be 2.6 µM. Besides, in data set [2], the solubility result is “Soluble”.

`CC1(C)[C@@H]2CC[C@@]1(C)[C@H](OC(=O)CI)C2` came in with a concentration for half-maximal inhibition (IC50) in data set [4] of 10 µM.

For `CCOc1ccc2cc(C3CC(c4ccc(-c5ccc(Br)nc5)cc4)=NN3C(=O)CCCC(=O)O)c(Cl)nc2c1` (stereo not given), the inhibition entry in the data set listed under Homo sapiens is “Active”. The IC50 in data set [1] (read-out: IC50) stood at 1 µM. Moreover, the inhibition entry with Salmon testes DNA was “inactive”.

On to `CCOc1ccc2cc(C3CC(c4ccc(-c5ccc(C(F)(F)F)nc5)cc4)=NN3C(=O)CCCC(=O)O)c(Cl)nc2c1` (stereo not given), for which the half-maximal inhibitory concentration (IC50) in data set [1] (read-out: IC50) was 4.3 µM. Moreover, the solubility result in data set [2] was “Soluble”.

Turning to `CCOc1ccc2cc(C3CC(c4ccc(I)cc4)=NN3C(=O)CCCC(=O)O)c(Cl)nc2c1` (stereo not given), the IC50 in data set [1] (read-out: IC50) was in the range of 15.3 to 18 µM. In addition, in data set [2], the solubility result is “Soluble”. Further, in data set [3], the Drug uptake result is “Not Active”.

`CCOc1ccc2cc(C3CC(c4ccc(-c5ccc(C(F)(F)F)nc5)cc4)=NN3C(=O)CCCC(=O)NCCCN3CCOCC3)c(Cl)nc2c1` (stereo not given): in data set [1] (read-out: IC50), the IC50 came out at 5.8 µM. Further, in data set [2], the solubility result is “Soluble”. Further, the Drug uptake entry in data set [3] is “Active”.

On to `CCOC(=O)CCCC(=O)N1N=C(c2ccc(I)cc2)CC1c1cc2ccc(OCC)cc2nc1Cl` (stereo not given), for which, in data set [1], the IC50 entry is on record as “Not Active”.

Consider `CCOc1ccc2cc(C3CC(c4ccc(Br)cc4)=NN3C(=O)CCCC(=O)O)c(Cl)nc2c1` (stereo not given), for which the concentration for half-maximal inhibition (IC50) in data set [1] (read-out: IC50) came out at 19.2 µM. For the same compound, the solubility entry in data set [2] is listed as “Soluble”.

Turning to `CCOc1ccc2cc(C3CC(c4ccc(OC(=O)N5CCOCC5)cc4)=NN3C(=O)CCCC(=O)O)c(Cl)nc2c1` (stereo not given), the concentration for half-maximal inhibition (IC50) in data set [1] (read-out: IC50) was > 25 µM.

In the case of `CCOc1ccc2cc(C3CC(c4ccc(Br)cc4)=NN3C(=O)CCC(=O)O)c(Cl)nc2c1` (stereo not given), in data set [1] (read-out: IC50), the IC50 was determined as 38 µM.

With `C=CC(=O)Oc1ccc(C2=NN(C(=O)CCCC(=O)O)C(c3cc4ccc(OCC)cc4nc3Cl)C2)cc1` (stereo not given), the IC50 in data set [1] (read-out: IC50) worked out at 8.9 µM.

Regarding `CCOc1ccc2cc(C3CC(c4ccc(O)cc4)=NN3C(=O)CCCC(=O)O)c(Cl)nc2c1` (stereo not given), the IC50 in data set [1] (read-out: IC50) is > 25 µM.

As to `CCOc1ccc2cc(C3CC(c4ccc(-c5ccco5)cc4)=NN3C(=O)CCCC(=O)O)c(Cl)nc2c1` (stereo not given), the inhibition entry in the data set listed under Homo sapiens is “Active”. Also, the IC50 in data set [1] (read-out: IC50) was determined as 2.1 µM. In addition, the inhibition result in the data set with Salmon testes DNA was “inactive”.

As for `CC1(C)[C@@H]2CC[C@@]1(C)[C@H](OC(=O)CBr)C2`, in data set [4], the IC50 was found to be 16 µM.

Turning to `CCOc1ccc2cc(C3CC(c4ccc(I)cc4)=NN3c3cccc(C(=O)O)c3)c(Cl)nc2c1` (stereo not given), the half-inhibitory concentration (IC50) entry in data set [1] is “Not Active”.

The IC50 is the concentration that gives 50% inhibition.

Source of the values: ChEMBL document CHEMBL4616692, “Structure-Guided Optimization of Replication Protein A (RPA)-DNA Interaction Inhibitors” (ACS Med Chem Lett, 2020).
